According to ChEMBL document CHEMBL4190362, “Synthesis, biological evaluation and quantitative structure-active relationships of 1,3-thiazolidin-4-one derivatives. A promising chemical scaffold endowed with high antifungal potency and low cytotoxicity” (Eur J Med Chem, 2017):

Tests used:
Assay type in all cases: functional
[1] = tested on: Klebsiella oxytoca; test: Antibacterial activity against Klebsiella oxytoca assessed as inhibition of microbial growth incubated for 18 to 22 hrs by broth microdilution method
In short: (§1)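 Broth microdilution in Mueller-Hinton II broth following NCCLS recommendations; compounds dissolved in DMSO.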

[2] = tested on: Candida parapsilosis; test: Antifungal activity against Candida parapsilosis clinical isolates assessed as inhibition of microbial growth incubated for 24 hrs by broth microdilution method; conditions: Lodderomyces parapsilosis
In short: (§2)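 Twenty-two clinical Candida isolates (8 C. albicans, 4 C. glabrata, 3 C. tropicalis, 3 C. krusei, 2 C. parapsilosis, 2 C. sake) were identified by colony morphology and biochemistry and subcultured at 35 °C for purity. Compounds were dissolved in DMSO and tested by broth microdilution in Sabouraud dextrose broth per NCCLS/CLSI/EUCAST guidance. Values are geometric mean MIC per species (µg/mL).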

[3] = tested on: Staphylococcus aureus; test: Antibacterial activity against Staphylococcus aureus assessed as inhibition of microbial growth incubated for 18 to 22 hrs by broth microdilution method; in short: as §1
[4] = tested on: Candida albicans; test: Antifungal activity against Candida albicans clinical isolates assessed as inhibition of microbial growth incubated for 24 hrs by broth microdilution method; in short: as §2
[5] = tested on: Enterobacter; test: Antibacterial activity against Enterobacter spp. assessed as inhibition of microbial growth incubated for 18 to 22 hrs by broth microdilution method; in short: as §1
[6] = tested on: Staphylococcus warneri; test: Antibacterial activity against Staphylococcus warneri assessed as inhibition of microbial growth incubated for 18 to 22 hrs by broth microdilution method; in short: as §1
[7] = tested on: [Candida] sake; test: Antifungal activity against Candida sake clinical isolates assessed as inhibition of microbial growth incubated for 24 hrs by broth microdilution method; conditions: Fermentozyma sake; in short: as §2
[8] = tested on: Nakaseomyces glabratus; test: Antifungal activity against Candida glabrata clinical isolates assessed as inhibition of microbial growth incubated for 24 hrs by broth microdilution method; in short: as §2
[9] = tested on: Proteus mirabilis; test: Antibacterial activity against Proteus mirabilis assessed as inhibition of microbial growth incubated for 18 to 22 hrs by broth microdilution method; in short: as §1
[10] = tested on: Escherichia coli; test: Antibacterial activity against Escherichia coli assessed as inhibition of microbial growth incubated for 18 to 22 hrs by broth microdilution method; in short: as §1
[11] = tested on: Candida tropicalis; test: Antifungal activity against Candida tropicalis clinical isolates assessed as inhibition of microbial growth incubated for 24 hrs by broth microdilution method; in short: as §2
[12] = tested on: Pichia kudriavzevii; test: Antifungal activity against Candida krusei clinical isolates assessed as inhibition of microbial growth incubated for 24 hrs by broth microdilution method; in short: as §2
[13] = tested on: Enterococcus faecalis; test: Antibacterial activity against Streptococcus faecalis assessed as inhibition of microbial growth incubated for 18 to 22 hrs by broth microdilution method; in short: as §1

Compound	MIC [1] [µg/mL]	MIC [2] [µg/mL]	MIC [3] [µg/mL]	MIC [4] [µg/mL]	MIC [5] [µg/mL]	MIC [6] [µg/mL]	MIC [7] [µg/mL]	MIC [8] [µg/mL]	MIC [9] [µg/mL]	MIC [10] [µg/mL]	MIC [11] [µg/mL]	MIC [12] [µg/mL]	MIC [13] [µg/mL]
O=C1CS/C(=N/N=C\c2cccc([N+](=O)[O-])c2)N1Cc1ccccc1	≥ 256	2	≥ 256	2	≥ 256	≥ 256	8	2	≥ 256	≥ 256	2	2	≥ 256
O=C1CS/C(=N/N=C\c2ccncc2)N1Cc1ccccc1	≥ 256	256	≥ 256	256	≥ 256	≥ 256	256	256	≥ 256	≥ 256	256	256	≥ 256
C/C(=N/N=C1/SCC(=O)N1Cc1ccccc1)c1ccsc1	≥ 256	128	≥ 256	256	≥ 256	≥ 256	128	4	≥ 256	≥ 256	128	128	≥ 256
C/C(=N/N=C1/SCC(=O)N1Cc1ccccc1)c1ccco1	≥ 256	256	≥ 256	256	≥ 256	≥ 256	256	256	≥ 256	≥ 256	256	256	≥ 256
C/C(=N/N=C1/SCC(=O)N1Cc1ccccc1)c1ccccc1[N+](=O)[O-]	≥ 256	2	≥ 256	2	≥ 256	≥ 256	4	2	≥ 256	≥ 256	2	8	≥ 256
C/C(=N/N=C1/SCC(=O)N1Cc1ccccc1)c1cccc([N+](=O)[O-])c1	≥ 256	16	≥ 256	4	≥ 256	≥ 256	8	2	≥ 256	≥ 256	8	4	≥ 256
O=C1CS/C(=N/N=C\c2ccccc2[N+](=O)[O-])N1Cc1ccccc1	≥ 256	2	≥ 256	2	≥ 256	≥ 256	4	2	≥ 256	≥ 256	2	2	≥ 256
C/C(=N/N=C1/SCC(=O)N1Cc1ccccc1)c1ccncc1	≥ 256	32	≥ 256	8	≥ 256	≥ 256	32	16	≥ 256	≥ 256	32	2	≥ 256
C/C(=N/N=C1/SCC(=O)N1Cc1ccccc1)C1CCCCC1	≥ 256	8	≥ 256	8	≥ 256	≥ 256	8	8	≥ 256	≥ 256	8	8	≥ 256
O=C1CS/C(=N/N=C2CCCCCCC2)N1Cc1ccccc1	≥ 256	8	≥ 256	8	≥ 256	≥ 256	8	8	≥ 256	≥ 256	8	8	≥ 256
C/C(=N/N=C1/SCC(=O)N1Cc1ccccc1)c1ccc(Cl)s1	≥ 256	128	≥ 256	256	≥ 256	≥ 256	128	8	≥ 256	≥ 256	256	128	≥ 256
